Assay results from ChEMBL document CHEMBL5325455, “Daphnanes diterpenes from the latex of Hura crepitans L. and their PKCζ-dependent anti-proliferative activity on colorectal cancer cells” (Bioorg Med Chem, 2023).
Calls of active or inactive are those of the source. The calls are words filed in the database; no cut-off is given here.

Key:
[1] = Cytotoxicity against HIEC-6 cells assessed as inhibition of cell growth at 1 ug/ml incubated for 48 hrs by MTS assay; format: toxicity, cell-based; details: human, hiec-6, 48 h, dose 1 µg/ml
How it was run: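 HIEC6 cells were grown in OPTIMEM with GlutaMAX, Hepes and 10 ng/mL EGF and seeded at 60 000/well 48 h before dosing. Cells were exposed to 1 µg/mL for 48 h, and viability was read by MTS absorbance at 490 nm versus DMSO; 3 independent experiments, t-test.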

[2] = tested on: Caco-2; assay: Cytostatic activity against human Caco-2 cells assessed as inhibition of cell growth at 1 ug/ml preincubated for 30 mins with CRT0066854 hydrochloride followed by compound addition and measured after 48 hrs by MTS assay; format: functional, cell-based; details: dose 1.0 µg/ml
How it was run: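 Caco-2 cells were pretreated for 30 min with CRT0066854 hydrochloride (2.5 µM; 0.625 and 1.25 µM also tested), then given compound at 1 µg/mL for 48 h. MTS absorbance was read at 490 nm relative to DMSO controls; n=3, t-test.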

[3] = tested on: Caco-2; assay: (§1) Induction of morphological changes in human Caco-2 cells at 1 ug/ml preincubated for 30 mins with CRT0066854 hydrochloride followed by compound addition and measured after 48 hrs by Hoechst 3342 and phalloidin staining based confocal microscopic analysis; format: functional, cell-based; details: dose 1.0 µg/ml
How it was run: (§2)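 CRT0066854 hydrochloride (2.5 µM) was added to Caco-2 cells 30 min before compound at 1 µg/mL. After 48 h, nuclei and actin cytoskeleton were labelled and confocal views taken with a 20X objective; duplicates from one experiment.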

[4] = molecular target: T1, Protein kinase C zeta type (Homo sapiens) (UniProt Q05513); assay: Activation of PKCzeta in human Caco-2 cells assessed as increase in colocalization of PKCzeta and actin in peripheral to cell aggregates at 1 ug/ml measured after 48 hrs by immunostaining analysis; format: cell-based; details: filed as activator, dose 1.0 µg/ml
T1 sequence (whole entry): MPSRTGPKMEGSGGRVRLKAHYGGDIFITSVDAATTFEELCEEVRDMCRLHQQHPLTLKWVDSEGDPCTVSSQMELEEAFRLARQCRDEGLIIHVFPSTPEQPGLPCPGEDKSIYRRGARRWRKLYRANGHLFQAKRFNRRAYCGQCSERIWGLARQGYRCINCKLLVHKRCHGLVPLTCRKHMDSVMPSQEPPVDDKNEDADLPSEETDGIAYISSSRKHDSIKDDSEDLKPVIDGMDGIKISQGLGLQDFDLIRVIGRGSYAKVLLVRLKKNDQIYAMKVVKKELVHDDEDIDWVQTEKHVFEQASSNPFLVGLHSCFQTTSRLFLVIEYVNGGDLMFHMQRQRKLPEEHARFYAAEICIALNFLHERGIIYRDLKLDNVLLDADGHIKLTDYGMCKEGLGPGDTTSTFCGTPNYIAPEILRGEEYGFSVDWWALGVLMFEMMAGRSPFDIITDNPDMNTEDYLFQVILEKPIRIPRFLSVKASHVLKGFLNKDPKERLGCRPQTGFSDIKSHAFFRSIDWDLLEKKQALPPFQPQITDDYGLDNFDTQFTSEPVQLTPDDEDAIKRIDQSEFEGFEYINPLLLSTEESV
How it was run: (§3)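 Caco-2 cells were seeded at 40 000/well and treated for 48 h as in the viability assay. They were fixed in 3.7% PFA for 20 min and permeabilised in HBSS/0.5% Triton X100/1% BSA. Anti-PKCζ (1/50) or anti-PKCα (1/200) was applied overnight at 4°C, then Alexa 488 secondary for 45 min. Phalloidin and Hoechst counterstained the cells before confocal imaging; PKCα signal was quantified by immunofluorescence.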

[5] = tested on: Colorectal epithelial cell; assay: Cytostatic activity against human Colorectal epithelial cells isolated from patient with fistulized sigmoiditis cultured as organoids at 1 ug/ml incubated for 48 hrs by CellTiter-Glo luminescence assay; format: functional, cell-based; details: dose 1.0 µg/ml
How it was run: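 Primary colonic epithelial cells (3 control and 2 CRC patients) were expanded as organoids or spheroids in Matrigel with EGF/noggin/Wnt3a/R-spondin medium. Single cells were seeded at 2500/well and allowed 48 h to form colonoids, then exposed for 48 h at 0.01, 0.1 or 1 µg/mL, with 5FdU at 1 µg/mL as positive control. Viability was read by CellTiter-Glo luminescence versus DMSO or medium control.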

[6] = tested on: Caco-2; assay: Cytostatic activity against human Caco-2 cells assessed as inhibition of cell growth at 0.5 ug/ml incubated for 48 hrs by MTS assay relative to control; format: functional
How it was run: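 Caco-2 cells were seeded at 40 000/well 48 h before dosing. Compound was diluted from a 10 mg/mL DMSO stock into medium (0.125, 0.5 or 1 µg/mL final; DMSO ≤0.01%) and added in triplicate for 48 h. Viability was read by MTS absorbance at 490 nm and expressed relative to the DMSO control.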

[7] = tested on: Caco-2; assay: as §1, with “cells assessed as reorganization of epithelial tissue architecture by measuring effect on actin density” for “cells”; format: functional, cell-based; details: dose 1.0 µg/ml; how it was run: as §2
[8] = molecular target: T1, Protein kinase C zeta type (Homo sapiens); assay: Activation of PKCzeta in human Caco-2 cells assessed as increase in colocalization of PKCzeta and actin in dense cell aggregates at 1 ug/ml measured after 48 hrs by immunostaining analysis; format: cell-based; details: filed as activator, dose 1.0 µg/ml; how it was run: as §3
[9] = tested on: Caco-2; assay: Cytostatic activity against human Caco-2 cells assessed as reduction in cell growth at 1 ug/ml preincubated for 15 mins with PD0325901 followed by compound addition and measured after 48 hrs by MTS assay; format: functional, cell-based; details: dose 1.0 µg/ml
How it was run: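 Caco-2 cells were pretreated with 0.5 µM PD0325901 for 15 min, then given compound at 1 µg/mL for 48 h. Viability was measured by MTS at 490 nm; n=3, t-test versus DMSO.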

[10] = tested on: Zika virus; assay: Antiviral activity against ZIKV expressing GFP reporter gene measured 24 hrs post infection; format: functional, organism-based
How it was run: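 Cells in 96-well plates were exposed to serial concentrations starting at 50 µg/mL and infected with GFP-reporter Zika virus at MOI 1. At 24 h post-infection, cells were fixed in 3.7% PFA and GFP-positive cells were counted by flow cytometry.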

[11] = tested on: SARS-CoV-2; assay: Antiviral activity against SARS-CoV-2 assessed as reduction in progeny production measured 24 hrs post infection by PFU assay; format: functional, organism-based; details: Severe acute respiratory syndrome coronavirus 2, 24 h
[12] = molecular target: Protein kinase C delta type (Homo sapiens) (UniProt Q05655); assay: Inhibition of PKCdelta in human Caco-2 cells assessed as reduction in protein phosphorylation at Ser664 residue at 1 ug/ml incubated for 48 hrs by Western blot analysis; format: cell-based; details: dose 1.0 µg/ml
[13] = molecular target: Protein kinase C delta type (Homo sapiens) (UniProt Q05655); assay: (§4) Inhibition of PKCdelta in human Caco-2 cells assessed as ratio of phosphorylated PKCdelta at Ser664 residue to total PKCdelta level at 1 ug/ml incubated for 48 hrs by Western blot analysis (reference value: 0.77); format: cell-based; details: dose 1.0 µg/ml
[14] = molecular target: Protein kinase C delta type (Homo sapiens) (UniProt Q05655); assay: as §4, with “preincubated” for “incubated”, “for 15 mins with PKCalpha inhibitor, Go6976 followed by compound addition and measured after” for “for”, “0.94)” for “0.77)”; format: cell-based; details: dose 1.0 µg/ml
How it was run: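 Caco-2 cells were given 0.2 µM Gö6976 for 15 min, then compound at 1 µg/mL for 48 h. Lysates (30 µg protein) were blotted for pSer664-PKCδ and total PKCδ with actin loading control, and the pSer664/total PKCδ ratio was quantified. Data are from one experiment.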

Chain of Protein kinase C delta type (Homo sapiens) (Q05655 whole entry, looked up): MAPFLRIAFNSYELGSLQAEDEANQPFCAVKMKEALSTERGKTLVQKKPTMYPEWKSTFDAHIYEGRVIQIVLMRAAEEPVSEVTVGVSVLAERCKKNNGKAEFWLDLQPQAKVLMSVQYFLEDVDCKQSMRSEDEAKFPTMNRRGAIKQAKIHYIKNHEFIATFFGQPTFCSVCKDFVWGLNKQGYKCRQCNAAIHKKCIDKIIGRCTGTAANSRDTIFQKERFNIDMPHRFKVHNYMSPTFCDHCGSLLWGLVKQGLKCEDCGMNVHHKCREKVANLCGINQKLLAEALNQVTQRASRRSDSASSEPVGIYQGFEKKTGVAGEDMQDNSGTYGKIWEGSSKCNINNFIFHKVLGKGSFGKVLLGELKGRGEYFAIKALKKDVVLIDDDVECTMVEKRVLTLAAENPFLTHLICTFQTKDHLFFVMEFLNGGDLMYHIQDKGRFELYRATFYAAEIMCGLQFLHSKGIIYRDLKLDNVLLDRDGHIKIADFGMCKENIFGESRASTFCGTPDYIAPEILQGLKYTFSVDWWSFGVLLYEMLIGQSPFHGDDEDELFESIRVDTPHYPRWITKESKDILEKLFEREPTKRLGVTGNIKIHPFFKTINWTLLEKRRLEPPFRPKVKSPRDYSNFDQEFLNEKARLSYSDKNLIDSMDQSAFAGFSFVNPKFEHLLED

Q: What does the source list for C=C(C)[C@]12C[C@@H](C)[C@@]34O[C@](/C=C/[C@@H]5O[C@H]5CCCCCCCCC)(O[C@@H]1[C@@H]3[C@@H]1O[C@]1(CO)[C@@H](O)[C@]1(O)C(=O)C(C)=C[C@H]14)O2?
A: Activity [1]: Non-Toxic; Activity [2]: inactive; Activity [3]: inactive; Activity [4]: Active; Activity [5]: Active

Q: Which Activity [1] does the source give for C=C(C)[C@]12C[C@@H](C)[C@@]34O[C@](/C=C/C=C/CCCCCCCCC)(O[C@@H]1[C@@H]3[C@@H]1O[C@]1(CO)[C@@H](O)[C@]1(O)C(=O)C(C)=C[C@H]14)O2 here?
A: The Activity was “Non-Toxic”.

Q: What about the inhibition at 0.5 µg/mL [6] of the same compound?
A: Its inhibition at 0.5 µg/mL is 20%.

Q: And the Activity [2]?
A: Its Activity is “inactive”.

Q: What about the Activity [3] of the same compound?
A: The Activity was “inactive”.

Q: And the Activity [7]?
A: The Activity was “inactive”.

Q: What about the Activity [8] of the same compound?
A: Its Activity is “Active”.

Q: What about the Activity [9] of the same compound?
A: Its Activity is “inactive”.

Q: And the IC50 [10]?
A: The IC50 was over 50 µM.

Q: And the IC50 [11]?
A: Its IC50 is 64.2 µM.

Q: And the Activity [5]?
A: The Activity was “Active”.

Q: What about the inhibition [12] of the same compound?
A: The inhibition was “Active”.

Q: What about the Ratio [13] of the same compound?
A: The Ratio was 0.73.

Q: What about the Ratio [14] of the same compound?
A: Its Ratio is 0.68.
